From ChEMBL document CHEMBL3112569, “3-Ketone-4,6-diene ceramide analogs exclusively induce apoptosis in chemo-resistant cancer cells” (Bioorg Med Chem, 2014) come the findings set out here.

Each structure is given as a SMILES string. Calls of active or inactive are those of the source. The rule behind the calls is not given here.

A word on the IC50: it is the concentration that gives 50% inhibition.

A short description of experiment [1]: Induction of apoptosis in human MCF-7TN-R cells assessed as caspase-9 activation at 2 times IC50 determined from MTT assay after 24 hrs by caspase Glo 9 assay relative to vehicle-treated control. Type of experiment: functional. In a few lines:
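MCF-7TN-R cells at 7500–10,000 per well in phenol-free DMEM adhered 24 h, then exposed 24 h at twice the MTT-derived IC50. Caspase-9 activity read by Caspase-Glo 9 luminescence, relative to DMSO vehicle. Triplicate on three occasions.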
On the technique in general: Tetrazolium assays rely on reduction of a dye to a coloured formazan, in cell work by metabolically active cells.

For a further experiment, the species on record is Homo sapiens. The experiment can be described thus: (§1) Induction of apoptosis in human MCF-7TN-R cells at 2 times IC50 determined from MTT assay after 24 hrs by ELISA relative to control. Type of experiment: functional. Summed up: (§2)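 MCF-7TN-R cells at 7500–10,000 per well in phenol-free DMEM adhered 24 h, then treated 24 h at twice the MTT-derived IC50. DNA fragmentation read with cell death detection ELISA. Normalized to MTT viability on the same plate, duplicate on three occasions.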

A further experiment has as its system OVCAR-8. Briefly: Cytotoxicity against human OVCAR8 cells assessed as cell viability after 72 hrs by CellTiter-Glo luminescence assay. Type of experiment: functional, cell-based. The note with it: OVCAR-8, 72 h. Summed up: (§3)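 Cells grown overnight at 4000 per well in RPMI-1640 with 10% FBS, then treated with analogs for 72 h. Viability measured as luminescent ATP after incubation with CellTiter-Glo reagent. Three independent experiments.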
A general note: ATP-based viability assays read luminescence as a measure of living cells.

Experiment [2] has as its system MCF7. The experiment can be described thus: Cytotoxicity against human MCF7 cells assessed as cell viability after 72 hrs by CellTiter-Glo luminescence assay. The format is functional, cell-based. As to conditions: MCF7, 72 h. In a few lines:
as §3

The subject of experiment [3] is MDA-MB-231. The experiment can be described thus: Cytotoxicity against human MDA-MB-231 cells assessed as cell viability after 24 hrs by MTT assay. As to conditions: MDA-MB-231, 24 h. The format is functional, cell-based. In a few lines:
(§4)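 Cells seeded at 7500–10,000 per well in phenol-free DMEM and allowed 24 h to adhere. Exposed to graded analog concentrations (1 to 100 μM) for 24 h, then MTT added for 3–4 h. Formazan dissolved in 20% SDS/50% DMF for 24 h, absorbance read at 550 nm. Expressed as % of DMSO vehicle, run in quadruplicate on three occasions, IC50 from dose–response fit.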

The target in experiment [4] is T1, Ceramide glucosyltransferase (Homo sapiens) (UniProt Q16739).
T1 sequence (whole entry): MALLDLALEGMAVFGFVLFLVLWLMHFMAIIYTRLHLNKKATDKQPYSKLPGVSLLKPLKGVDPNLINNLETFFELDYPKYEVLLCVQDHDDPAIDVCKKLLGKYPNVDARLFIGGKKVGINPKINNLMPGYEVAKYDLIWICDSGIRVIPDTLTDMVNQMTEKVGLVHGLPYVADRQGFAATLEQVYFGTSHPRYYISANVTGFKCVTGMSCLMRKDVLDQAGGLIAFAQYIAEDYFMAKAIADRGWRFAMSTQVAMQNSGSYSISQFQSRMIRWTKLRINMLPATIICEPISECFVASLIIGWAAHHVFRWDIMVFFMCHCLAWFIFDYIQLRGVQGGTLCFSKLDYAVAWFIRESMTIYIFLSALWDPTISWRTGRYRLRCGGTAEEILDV
Briefly: Inhibition of GCS in human NCI/ADR-RES cells assessed as decrease in ratio of glucosylceramide to ceramide level at IC50 after 4 hrs by TLC assay. Type of experiment: cell-based.

The nature of experiment [5]: as §1. The format is functional. Summed up: as §2
For experiment [6], the system named is MCF7. The experiment can be described thus: Cytotoxicity against human MCF7 cells assessed as colony formation after 10 to 12 days by crystal violet staining assay. Type of experiment: functional, cell-based. Summed up:
(§5)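 Colony formation: 1000 cells per well in 10% DMEM, 24 h adhesion, then graded analog dilutions until colonies formed (generally 10–12 days). Fixed in 3% glutaraldehyde 30 min, stained 40 min with 0.2% crystal violet/20% methanol. Colonies over 30 cells hand-counted, normalized to DMSO control, IC50 from dose–response fit.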

In experiment [7] the target is T1, Ceramide glucosyltransferase (Homo sapiens). Briefly: Inhibition of GCS in human OVCAR8 cells assessed as decrease in ratio of glucosylceramide to ceramide level at IC50 after 4 hrs by TLC assay. The format is cell-based. The note with it: OVCAR-8.
Experiment [8] in a line: Cytotoxicity against human MCF7/DX cells assessed as cell viability after 72 hrs by CellTiter-Glo luminescence assay. Type of experiment: functional, cell-based. In a few lines:
as §3

The next experiment has as its system NCI/ADR-RES. Briefly: Cytotoxicity against human NCI/ADR-RES cells assessed as cell viability after 72 hrs by CellTiter-Glo luminescence assay. The format is functional, cell-based. Summed up: as §3
For experiment [9], the system named is MDA-MB-231. Briefly: Cytotoxicity against human MDA-MB-231 cells assessed as colony formation after 10 to 12 days by crystal violet staining assay. The format is functional, cell-based. In a few lines: as §5
Experiment [10] in a line: Cytotoxicity against human MCF-7TN-R cells assessed as cell viability after 24 hrs by MTT assay. Type of experiment: functional, cell-based. Summed up: as §4
Experiment [11] relates to MCF7. The experiment can be described thus: Cytotoxicity against human MCF7 cells assessed as cell viability after 24 hrs by MTT assay. Type of experiment: functional, cell-based. The note with it: MCF7, 24 h. In a few lines:
as §4

The nature of experiment [12]: Cytotoxicity against human MCF-7TN-R cells assessed as colony formation after 10 to 12 days by crystal violet staining assay. The format is functional, cell-based. Summed up:
as §5

Experiment [13] can be described thus: Cytotoxicity against human MCF-7TN-R cells assessed as cell viability after 24 to 48 hrs by MTT assay. The format is functional, cell-based.

With `CCCCCCCCCCCCC/C=C/[C@@H](O)[C@H](CO)NC(=O)CCCCCCC`, the “fold change (FC)” value in experiment [1] is listed as 1.18. Also, in the experiment listed under Homo sapiens, the outcome was Active.
Consider `CCCCCCCCCC/C=C/C=C/C(=O)[C@H](CO)NC(=O)Cc1ccccc1`, for which the IC50 in the experiment with OVCAR-8 came to 7.82 µM; in the experiment on MCF7 [2], 3.92 µM; with MDA-MB-231 [3], 161 µM; in the experiment on MCF7 [6] it was 3.4 µM; in [8] it was 3.92 µM; in the experiment with NCI/ADR-RES, 4.92 µM. The IC50 was found to be 1.4 µM in the experiment on MDA-MB-231 [9], 4.26 µM in experiment [10], 22 µM in the experiment on MCF7 [11] and 1.81 µM in experiment [12]. Further, the “fold change (FC)” value was determined as 3.59 in [1] and 4.3 in [5]. Further, the Ratio in [4] stood at 1; in experiment [7], 0.6.
`CCCCCCCCCC/C=C/C=C/[C@@H](O)[C@@H]1COC(C)(C)N1C(=O)OC(C)(C)C`: the IC50 came to 75.2 µM with MDA-MB-231 [3]; 5.69 µM with MCF7 [6]; 3.17 µM with MDA-MB-231 [9]; 9.91 µM in experiment [10]; 26.4 µM in the experiment with MCF7 [11]; 5.19 µM in [12].
Take `CCCCCCCCCCCCCCNC(=O)[C@H](CO)/N=C/c1ccccc1`: the IC50 in the experiment with OVCAR-8 was 16.3 µM; in the experiment on MCF7 [2], 14.1 µM; in experiment [8], 10.1 µM; in the experiment with NCI/ADR-RES it was 13.8 µM. Besides, the Ratio worked out at 0.8 in [4] and 0.9 in experiment [7].
As for `CCCCCCCCCCCCC/C=C/[C@@H](O)[C@H](CO)NC(=O)Cc1ccccc1`, the IC50 in the experiment on MDA-MB-231 [3] was 51.2 µM; in the experiment with MCF7 [6], 4.18 µM; with MDA-MB-231 [9] it was 1.59 µM; in [10], 4.74 µM; in the experiment on MCF7 [11] it was 37.3 µM; in [12], 5.62 µM.
For `CCCCCCCCCCC/C=C/C=C/[C@@H](O)[C@H](CO)NC(=O)CCCCCCC`, the IC50 in experiment [13] is 11.3 µM.
Take `CCCCCCCCCCCCCCNC(=O)[C@H](CO)NC(=O)Cc1ccccc1`: the IC50 in the experiment with MCF7 [6] came to 10.2 µM; in the experiment on MDA-MB-231 [9], 17.6 µM; in experiment [10] it was 29 µM; with MCF7 [11] it was 234 µM; in experiment [12] it was 10.1 µM.
`CCCCCCCCCC/C=C/C=C/C(=O)[C@@H]1COC(C)(C)N1C(=O)OC(C)(C)C`: the IC50 stood at 17.2 µM with MDA-MB-231 [3]; 5.07 µM in the experiment with MCF7 [6]; 1.45 µM in the experiment on MDA-MB-231 [9]; 4.05 µM in experiment [10]; 3.91 µM with MCF7 [11]; 1.85 µM in [12]. For the same compound, the “fold change (FC)” value was determined as 1.86 in [1] and 3.09 in experiment [5].
